Experimental data from ChEMBL document CHEMBL1146584, “Renieramycin J, a highly cytotoxic tetrahydroisoquinoline alkaloid, from a marine sponge Neopetrosia sp” (J Nat Prod, 2003).
Activity calls are given as the source filed them. No cut-off for these calls is given here.

What was measured:
[1] = Cytotoxicity against rat 3Y1 cells after 72 hrs by MTT assay; assay type: functional, cell-based; details: 3Y1, 72 h
[2] = system: 3Y1 cell line; experiment: Induction of morphological changes in rat 3Y1 cells assessed as disappearance of nucleoli at 86 nM after 6 hrs by phase contrast microscopy; assay type: functional, cell-based
Procedure, shortened: (§1)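 Rat 3Y1 cells exposed to 86 nM; nucleoli (shrinkage or loss) and filopodial development inspected at 6 h.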

[3] = system: HeLa; experiment: Cytotoxicity against human HeLa cells after 72 hrs by MTT assay; assay type: functional, cell-based
[4] = system: 3Y1 cell line; experiment: Induction of morphological changes in rat 3Y1 cells assessed as cell shrinkage at 86 nM after 6 hrs by phase contrast microscopy; assay type: functional, cell-based; procedure, shortened: as §1
[5] = system: 3Y1; experiment: Induction of morphological changes in rat 3Y1 cells assessed as cell death at 1.7 uM after 24 hrs; assay type: functional, cell-based
Procedure, shortened: (§2)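 3Y1 cells exposed to 1.7 μM; cell rounding scored at 6 h, proportion of dead cells estimated within 24 h.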

[6] = system: 3Y1 cell line; experiment: Induction of morphological changes in rat 3Y1 cells assessed as cell rounding at 1.7 uM after 6 hrs; assay type: functional, cell-based; procedure, shortened: as §2
[7] = system: 3Y1 cell line; experiment: Induction of morphological changes in rat 3Y1 cells assessed as increase in dead cell number after 12 hrs by light microscopy; assay type: functional, cell-based
Procedure, shortened: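 3Y1 cells kept under continued exposure; cellular boundaries and dead-cell numbers inspected at 12 h and followed to day five under a light microscope.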

[8] = system: 3Y1 cell line; experiment: Induction of morphological changes in rat 3Y1 cells assessed as filopodial development; assay type: functional, cell-based; procedure, shortened: as §1
[9] = Induction of morphological changes in rat 3Y1 cells assessed as cell death at 1.7 uM after 24 hrs
[10] = system: P388; experiment: Cytotoxicity against mouse P388 cells after 72 hrs by MTT assay; assay type: functional, cell-based; details: P388, 72 h

With `C/C=C(/C)C(=O)OC[C@H]1C2=C(C[C@H]3[C@H]4c5c(O)c(OC)c(C)c(O)c5[C@H](O)[C@@H]([C@H](O)N13)N4C)C(=O)C(C)=C(OC)C2=O` [RENIERAMYCIN J] the IC50 [1] was 5.3 nM, the Activity [2] was “Active” and the IC50 [3] was 12.3 nM. For the same compound, the Activity [4] was “Active”, the Activity [5] was “Active” and the Activity [6] was “Active”. For the same compound, the Activity [7] was “Active”, the Activity [8] was “Active” and the Activity [9] was 90%. It also gave an IC50 [10] of 0.53 nM.
